Experimental data published in ChEMBL document CHEMBL4325904 (Eur J Med Chem, 2019).
Activity calls are given as the source filed them. The rule behind the calls is not given here.

How the values were obtained:
[1] = molecular target: Histone deacetylase 3/Nuclear receptor corepressor 2 (HDAC3/NCoR2) (Homo sapiens, UniProt O15379); format: cell-based
Homo sapiens [2] = species: Homo sapiens; test: Selectivity ratio of IC50 for recombinant full length C-terminal FLAG/His-tagged human HDAC1 (1 to 482 residues) to IC50 for recombinant N-terminal GST-tagged human HDAC6 (1 to 1215 residues)
Kasumi 1 = test: Antiproliferative activity against human Kasumi-1 cells after 72 hrs by resazurin dye-based assay; format: functional, cell-based; conditions: Kasumi 1, 72 h
Procedure, shortened: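 KASUMI-1 cells incubated with compounds for 72 hr; viability read with resazurin reagent. IC50 taken as the mean of three experiments, each run in duplicate.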

Homo sapiens [3] = species: Homo sapiens; test: Selectivity ratio of IC50 for human recombinant full length C-terminal His-tagged HDAC3 (1 to 428 residues)/N-terminal GST-tagged NCOR2 (395 to 489 residues) to IC50 for recombinant N-terminal GST-tagged human HDAC6 (1 to 1215 residues)
[4] = molecular target: T1, Protein deacetylase HDAC6 (Homo sapiens, UniProt Q9UBN7); test: Inhibition of recombinant N-terminal GST-tagged human HDAC6 (1 to 1215 residues) expressed in Baculovirus infected insect cells using RHKK-Ac as substrate by fluorimetric assay
T1 sequence (Q9UBN7 whole entry): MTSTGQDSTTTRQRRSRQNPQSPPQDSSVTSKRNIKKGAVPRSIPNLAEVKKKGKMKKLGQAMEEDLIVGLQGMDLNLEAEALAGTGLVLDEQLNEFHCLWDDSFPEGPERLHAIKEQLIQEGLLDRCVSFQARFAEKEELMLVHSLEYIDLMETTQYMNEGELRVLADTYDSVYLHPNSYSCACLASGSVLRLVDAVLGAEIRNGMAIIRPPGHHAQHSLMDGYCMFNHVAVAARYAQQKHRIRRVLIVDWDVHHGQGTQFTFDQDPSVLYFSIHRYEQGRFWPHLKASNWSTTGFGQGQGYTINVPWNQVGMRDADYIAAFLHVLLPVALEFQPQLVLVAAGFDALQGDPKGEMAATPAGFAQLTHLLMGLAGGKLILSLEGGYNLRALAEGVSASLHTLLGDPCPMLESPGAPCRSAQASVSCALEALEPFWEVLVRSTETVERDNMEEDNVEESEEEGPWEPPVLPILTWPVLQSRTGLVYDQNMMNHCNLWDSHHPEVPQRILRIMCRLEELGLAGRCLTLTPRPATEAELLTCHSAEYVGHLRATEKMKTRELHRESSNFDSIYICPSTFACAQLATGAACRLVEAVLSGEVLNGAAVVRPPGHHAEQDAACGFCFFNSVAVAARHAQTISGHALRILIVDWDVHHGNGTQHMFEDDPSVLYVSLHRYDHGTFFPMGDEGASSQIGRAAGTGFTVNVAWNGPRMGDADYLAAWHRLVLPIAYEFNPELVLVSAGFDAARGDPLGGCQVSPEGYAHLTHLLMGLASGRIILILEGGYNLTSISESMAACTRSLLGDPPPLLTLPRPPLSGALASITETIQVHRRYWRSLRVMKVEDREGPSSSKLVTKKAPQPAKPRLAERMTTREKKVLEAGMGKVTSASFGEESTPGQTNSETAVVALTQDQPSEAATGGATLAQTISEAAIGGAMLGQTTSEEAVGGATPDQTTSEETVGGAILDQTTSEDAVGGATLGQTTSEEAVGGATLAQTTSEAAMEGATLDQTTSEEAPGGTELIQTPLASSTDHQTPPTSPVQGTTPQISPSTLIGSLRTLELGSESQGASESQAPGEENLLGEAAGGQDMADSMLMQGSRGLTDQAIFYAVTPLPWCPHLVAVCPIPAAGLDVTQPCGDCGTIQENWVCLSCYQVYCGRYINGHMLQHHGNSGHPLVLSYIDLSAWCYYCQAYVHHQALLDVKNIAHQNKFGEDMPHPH

Histone deacetylase 11 = molecular target: T2, Histone deacetylase 11 (Homo sapiens, UniProt Q96DB2); test: Inhibition of recombinant C-terminal His-tagged human HDAC11 (1 to 347 residues) expressed in Baculovirus infected insect cells using RHKK-Ac as substrate by fluorimetric assay
T2 sequence (Q96DB2 whole entry): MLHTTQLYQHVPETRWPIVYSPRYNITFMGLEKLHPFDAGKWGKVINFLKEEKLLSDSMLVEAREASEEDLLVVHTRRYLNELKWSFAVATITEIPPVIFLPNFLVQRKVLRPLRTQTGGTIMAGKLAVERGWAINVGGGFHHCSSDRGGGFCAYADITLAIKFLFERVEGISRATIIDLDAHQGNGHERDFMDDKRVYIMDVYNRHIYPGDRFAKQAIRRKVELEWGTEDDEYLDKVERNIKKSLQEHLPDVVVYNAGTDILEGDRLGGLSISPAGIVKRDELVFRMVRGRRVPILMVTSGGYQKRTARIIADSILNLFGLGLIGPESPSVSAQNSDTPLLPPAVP

Histone deacetylase 1 = Histone deacetylase 1 (Homo sapiens, UniProt Q13547); test: Inhibition of recombinant full length C-terminal FLAG/His-tagged human HDAC1 (1 to 482 residues) expressed in sf21 cells using RHK-K(Ac)-AMC as substrate by fluorimetric assay
Histone deacetylase 8 = molecular target: T3, Histone deacetylase 8 (Homo sapiens, UniProt Q9BY41); test: Inhibition of recombinant C-terminal His-tagged human HDAC8 (1 to 377 residues) expressed in Baculovirus infected insect cells using RHK-K(Ac)-AMC as substrate by fluorimetric assay
T3 sequence (Q9BY41 whole entry): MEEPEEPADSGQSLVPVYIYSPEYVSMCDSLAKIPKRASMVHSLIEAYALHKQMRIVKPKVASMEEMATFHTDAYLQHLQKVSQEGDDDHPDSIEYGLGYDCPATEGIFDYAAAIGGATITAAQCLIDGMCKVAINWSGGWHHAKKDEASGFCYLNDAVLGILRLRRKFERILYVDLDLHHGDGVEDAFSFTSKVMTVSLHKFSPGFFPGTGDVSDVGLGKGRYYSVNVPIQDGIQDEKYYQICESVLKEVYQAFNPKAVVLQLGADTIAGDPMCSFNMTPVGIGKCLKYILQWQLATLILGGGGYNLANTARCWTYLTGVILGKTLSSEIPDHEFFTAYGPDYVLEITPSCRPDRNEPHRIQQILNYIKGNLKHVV

Danio rerio = test: Antiangiogenic activity in zebrafish embryo assessed as effect on blood vessel development at 10 uM administered from 24 to 50 hrs post fertilization for 24 hrs and measured after 72 hrs by alkaline phosphatase assay; format: functional, organism-based
Procedure, shortened: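 Zebrafish embryos exposed at 10 µM from 24–50 hpf alongside vehicle-only controls; at 72 hpf embryos stained with alkaline phosphatase to visualise blood vessels.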

[5] = Drug uptake in human A549 cells lysosome at 1 uM after 2 hrs by Lyso-tracker red-based inverted light fluorescence confocal microscopic analysis; conditions: a549, 2 h
[6] = Drug uptake in human A549 cells lysosome at 1 uM after 2 hrs by naphthalimide/Lysotracker Deep Red dye-based inverted light fluorescence confocal microscopic analysis; format: ADME, subcellular; conditions: a549, 2 h
[7] = Drug uptake in human A549 cells cytoplasm at 1 uM after 2 hrs by naphthalimide dye-based inverted light fluorescence confocal microscopic analysis; format: ADME, subcellular; conditions: a549, 2 h
Procedure, shortened: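 A549 cells incubated 2 hours with compound at 1 µM; intracellular distribution imaged by confocal microscopy with 405 nm laser excitation, emission collected at 460–560 nm.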

Homo sapiens [8] = species: Homo sapiens; test: Selectivity ratio of IC50 for human HDAC1 to IC50 for human HDAC6
[9] = molecular target: T1, Protein deacetylase HDAC6; test: Inhibition of human HDAC6 using (Z-(Ac)Lys-AMC) as substrate after 90 mins by fluorescence analysis

Histone deacetylase 3/Nuclear receptor corepressor 2 (HDAC3/NCoR2), sequence (O15379 whole entry, the tested form may be a part): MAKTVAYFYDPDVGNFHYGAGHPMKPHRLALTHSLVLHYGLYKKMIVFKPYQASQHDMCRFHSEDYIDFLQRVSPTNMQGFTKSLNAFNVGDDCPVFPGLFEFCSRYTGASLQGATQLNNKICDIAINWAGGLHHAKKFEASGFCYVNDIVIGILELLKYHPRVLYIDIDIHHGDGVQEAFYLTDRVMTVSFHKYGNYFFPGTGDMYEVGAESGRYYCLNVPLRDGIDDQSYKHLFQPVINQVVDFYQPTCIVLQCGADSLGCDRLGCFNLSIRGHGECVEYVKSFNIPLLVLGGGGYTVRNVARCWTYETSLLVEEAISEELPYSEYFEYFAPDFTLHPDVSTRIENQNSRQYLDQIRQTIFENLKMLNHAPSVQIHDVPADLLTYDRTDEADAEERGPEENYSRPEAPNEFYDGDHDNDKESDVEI
Histone deacetylase 3/Nuclear receptor corepressor 2 (HDAC3/NCoR2), sequence (Q9Y618 whole entry, further chain, the tested form may be a part): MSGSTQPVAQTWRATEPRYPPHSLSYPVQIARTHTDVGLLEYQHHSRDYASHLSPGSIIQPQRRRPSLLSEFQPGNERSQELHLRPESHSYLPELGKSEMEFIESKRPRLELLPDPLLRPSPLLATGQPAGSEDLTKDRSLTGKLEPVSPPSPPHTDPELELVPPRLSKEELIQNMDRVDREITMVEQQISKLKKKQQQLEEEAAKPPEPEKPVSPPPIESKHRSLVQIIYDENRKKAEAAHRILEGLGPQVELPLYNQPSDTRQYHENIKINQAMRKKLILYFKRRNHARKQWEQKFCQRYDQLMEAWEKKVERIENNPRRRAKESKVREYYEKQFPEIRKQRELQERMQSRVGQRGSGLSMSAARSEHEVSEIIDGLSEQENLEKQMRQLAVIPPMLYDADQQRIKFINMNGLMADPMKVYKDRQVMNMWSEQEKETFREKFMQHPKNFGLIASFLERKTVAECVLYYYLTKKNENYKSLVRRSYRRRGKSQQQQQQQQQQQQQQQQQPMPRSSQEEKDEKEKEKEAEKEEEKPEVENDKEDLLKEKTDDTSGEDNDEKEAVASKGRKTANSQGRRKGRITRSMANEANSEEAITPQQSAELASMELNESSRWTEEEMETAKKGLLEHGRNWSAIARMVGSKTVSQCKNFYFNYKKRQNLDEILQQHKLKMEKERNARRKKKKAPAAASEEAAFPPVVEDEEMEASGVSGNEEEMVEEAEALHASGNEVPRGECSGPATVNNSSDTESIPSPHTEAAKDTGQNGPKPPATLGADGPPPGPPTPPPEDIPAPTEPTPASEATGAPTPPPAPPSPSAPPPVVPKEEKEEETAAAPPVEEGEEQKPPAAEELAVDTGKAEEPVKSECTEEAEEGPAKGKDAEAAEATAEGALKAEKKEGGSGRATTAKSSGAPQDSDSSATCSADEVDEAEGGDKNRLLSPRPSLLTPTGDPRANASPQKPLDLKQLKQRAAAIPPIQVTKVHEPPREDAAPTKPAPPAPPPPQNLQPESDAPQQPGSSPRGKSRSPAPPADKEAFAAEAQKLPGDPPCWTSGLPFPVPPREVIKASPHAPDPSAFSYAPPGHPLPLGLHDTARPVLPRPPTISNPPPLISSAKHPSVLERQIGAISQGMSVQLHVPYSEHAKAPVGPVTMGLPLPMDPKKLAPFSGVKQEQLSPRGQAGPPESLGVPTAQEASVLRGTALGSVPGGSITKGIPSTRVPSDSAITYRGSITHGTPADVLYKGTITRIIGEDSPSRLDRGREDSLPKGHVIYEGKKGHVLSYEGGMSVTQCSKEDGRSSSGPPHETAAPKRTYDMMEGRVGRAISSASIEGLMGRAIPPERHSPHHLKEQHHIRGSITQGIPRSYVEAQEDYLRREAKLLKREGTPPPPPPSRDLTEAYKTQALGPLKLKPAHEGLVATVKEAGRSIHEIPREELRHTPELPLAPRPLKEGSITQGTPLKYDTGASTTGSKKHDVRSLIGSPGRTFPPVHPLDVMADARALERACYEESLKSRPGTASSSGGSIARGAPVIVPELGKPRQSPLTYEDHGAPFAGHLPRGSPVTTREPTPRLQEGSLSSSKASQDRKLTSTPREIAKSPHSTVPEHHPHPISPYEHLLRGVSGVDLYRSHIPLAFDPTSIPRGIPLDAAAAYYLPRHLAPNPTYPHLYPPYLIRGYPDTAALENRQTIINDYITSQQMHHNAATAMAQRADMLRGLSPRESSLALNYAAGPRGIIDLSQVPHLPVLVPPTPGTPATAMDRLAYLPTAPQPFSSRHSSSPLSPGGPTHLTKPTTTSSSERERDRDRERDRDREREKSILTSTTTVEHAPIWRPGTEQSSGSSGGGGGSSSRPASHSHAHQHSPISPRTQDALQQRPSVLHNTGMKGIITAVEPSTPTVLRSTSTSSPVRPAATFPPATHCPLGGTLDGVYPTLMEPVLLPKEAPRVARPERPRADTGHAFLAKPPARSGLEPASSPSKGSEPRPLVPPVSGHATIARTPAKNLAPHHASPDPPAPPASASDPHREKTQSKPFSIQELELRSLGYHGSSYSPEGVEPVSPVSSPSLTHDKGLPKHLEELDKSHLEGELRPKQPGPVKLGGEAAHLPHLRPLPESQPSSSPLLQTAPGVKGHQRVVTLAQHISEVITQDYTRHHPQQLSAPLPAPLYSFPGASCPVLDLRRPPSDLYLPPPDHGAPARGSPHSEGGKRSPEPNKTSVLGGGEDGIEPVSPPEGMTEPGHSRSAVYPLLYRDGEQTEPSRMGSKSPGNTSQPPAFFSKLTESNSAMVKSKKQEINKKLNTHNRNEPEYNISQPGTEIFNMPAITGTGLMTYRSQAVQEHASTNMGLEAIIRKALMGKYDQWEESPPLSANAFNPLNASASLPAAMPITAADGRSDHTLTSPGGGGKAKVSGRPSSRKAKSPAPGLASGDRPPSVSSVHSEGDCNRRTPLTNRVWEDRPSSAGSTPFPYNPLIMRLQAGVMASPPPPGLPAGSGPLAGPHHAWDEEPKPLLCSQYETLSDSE
Histone deacetylase 1, sequence (Q13547 whole entry, the tested form may be a part): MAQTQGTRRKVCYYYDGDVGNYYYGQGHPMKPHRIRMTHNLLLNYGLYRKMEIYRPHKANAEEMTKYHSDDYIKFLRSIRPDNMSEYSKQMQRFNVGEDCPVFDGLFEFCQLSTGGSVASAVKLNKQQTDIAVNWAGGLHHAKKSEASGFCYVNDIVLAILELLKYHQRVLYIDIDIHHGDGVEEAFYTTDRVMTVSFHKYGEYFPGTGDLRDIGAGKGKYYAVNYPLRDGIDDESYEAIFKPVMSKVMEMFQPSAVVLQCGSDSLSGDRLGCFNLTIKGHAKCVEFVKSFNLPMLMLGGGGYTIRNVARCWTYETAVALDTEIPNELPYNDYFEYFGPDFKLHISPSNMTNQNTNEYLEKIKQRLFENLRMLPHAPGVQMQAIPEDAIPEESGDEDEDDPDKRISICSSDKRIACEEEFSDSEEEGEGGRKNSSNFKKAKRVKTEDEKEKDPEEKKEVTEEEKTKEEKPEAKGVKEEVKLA

SMILES	IC50 [1] [nM]	Ratio IC50 (Homo sapiens [2])	IC50 (Kasumi 1) [nM]	Ratio IC50 (Homo sapiens [3])	IC50 [4] [nM]	IC50 (Histone deacetylase 11) [nM]	IC50 (Histone deacetylase 1) [nM]	IC50 (Histone deacetylase 8) [nM]	Activity (Danio rerio)	Drug uptake [5]	Drug uptake [6]	Drug uptake [7]	Ratio IC50 (Homo sapiens [8])	IC50 [9] [nM]
CN(Cc1ccccc1)c1ccc2c3c(cccc13)C(=O)N(CCCCCC(=O)NO)C2=O	700	245	810	72	9.7	1220	2380	1400	–	–	–	–	–	–
CC(/C=C/C(=O)NO)=C\[C@@H](C)C(=O)c1ccc(N(C)C)cc1	–	–	–	–	–	–	–	–	Active	–	–	–	–	–
O=C(CCCCCN1C(=O)c2cccc3c(Nc4cccc(F)c4)ccc(c23)C1=O)NO	550	219	320	39	14	210	3060	4070	–	–	–	–	–	–
O=C(CCCCCN1C(=O)c2cccc3cccc(c23)C1=O)NO	–	–	490	–	–	–	–	–	Active	–	–	–	–	–
Nc1ccccc1NC(=O)CCCCCN1C(=O)c2cccc3cccc(c23)C1=O	200	–	1090	–	> 10000	9350	740	> 10000	–	–	–	–	–	–
O=C(CCCCCN1C(=O)c2cccc3c([N+](=O)[O-])ccc(c23)C1=O)NO	1620	111	570	284	5.7	1020	630	620	–	–	–	–	–	–
O=C(CCCCCN1C(=O)c2cccc3c(Nc4ccccc4)ccc(c23)C1=O)NO	470	183	280	36	13	190	2380	4090	–	–	–	–	–	–
Nc1ccccc1NC(=O)CCCCCN1C(=O)c2cccc3c(N4CCOCC4)ccc(c23)C1=O	290	–	640	–	> 10000	8120	430	> 10000	–	Active	Active	Active	–	–
O=C(NO)c1ccc(CNC(=O)c2cc(Cn3c4ccccc4c4ccccc43)on2)cc1	–	–	–	–	–	–	–	–	–	–	–	–	490	0.61
O=C(CCCCCN1C(=O)c2cccc3c(N4CCOCC4)ccc(c23)C1=O)NO	320	119	290	27	12	290	1430	1810	–	–	–	–	120	12
